1 compound from ChEMBL document CHEMBL3102735, “Enhancing the pharmacodynamic profile of a class of selective COX-2 inhibiting nitric oxide donors” (Bioorg Med Chem, 2014) can be followed below.

Series [1] deals with T1, Prostaglandin G/H synthase 2 (Mus musculus, UniProt Q05769).
T1 sequence (Q05769 whole entry): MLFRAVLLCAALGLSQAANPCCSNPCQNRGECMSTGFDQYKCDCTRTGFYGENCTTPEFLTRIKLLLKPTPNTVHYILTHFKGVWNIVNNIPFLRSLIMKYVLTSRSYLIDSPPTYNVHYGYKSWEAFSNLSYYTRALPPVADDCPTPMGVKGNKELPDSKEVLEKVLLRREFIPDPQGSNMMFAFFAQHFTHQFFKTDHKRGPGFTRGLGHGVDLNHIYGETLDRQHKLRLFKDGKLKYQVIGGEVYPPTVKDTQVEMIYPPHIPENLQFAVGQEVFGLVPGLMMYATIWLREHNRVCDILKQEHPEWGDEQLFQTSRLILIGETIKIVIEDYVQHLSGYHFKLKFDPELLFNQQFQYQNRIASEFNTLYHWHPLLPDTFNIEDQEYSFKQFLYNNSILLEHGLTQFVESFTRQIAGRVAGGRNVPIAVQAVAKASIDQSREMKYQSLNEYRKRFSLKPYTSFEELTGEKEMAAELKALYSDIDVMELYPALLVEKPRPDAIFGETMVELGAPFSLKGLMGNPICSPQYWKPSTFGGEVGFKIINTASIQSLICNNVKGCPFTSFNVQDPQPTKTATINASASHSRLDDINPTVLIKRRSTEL
Put plainly: Inhibition of LPS-induced COX-2 in mouse J774 cells using arachidonic acid as substrate assessed as inhibition of prostaglandin E2 production preincubated for 15 mins followed by substrate addition measured after 30 mins by RIA. It is filed as cell-based.

Series [2] can be described thus: Clearance in Wistar rat at 10 mg/kg, iv by LC-MS/MS analysis. The format is ADME, organism-based. Also on record: dose 10 mg/kg, route intravenous. The following applies: in vivo. The method in brief:
(§1)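 Male Han Wistar rats, three per route, single 10 mg/kg/5 mL dose iv or po in 5% DMSO, 5% Cremophor EL, 0.1% Tween 80 in 150 mM phosphate buffer pH 7. Jugular-vein blood sampled, plasma methanol-precipitated, parent and hydroxy metabolite quantified by LC–MS/MS in positive ESI MRM mode (LLOQ 1–15 ng/mL).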

Series [3] concerns Mus musculus. Put plainly: Antiinflammatory activity in Swiss albino mouse assessed as reduction in carrageenan-induced paw edema at 20 mg/kg, po relative to control. The format is functional. More on the design: scale not given: the % may be the effect or the level left. The method in brief:
(§2)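 Intraplantar carrageenan, compound po in CMC; volume of right hind paw measured 4 h after carrageenan injection and compared with saline/carrageenan-treated controls; percent oedema reduction.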
For orientation: The carrageenan paw model is a standard test of acute inflammation.

Series [4] deals with Mus musculus. Put plainly: Antiinflammatory activity in Swiss albino mouse assessed as reduction in carrageenan-induced paw edema at 40 mg/kg, po relative to control. It is filed as functional. Also on record: scale not given: the % may be the effect or the level left. The method, boiled down: as §2
Series [5] in a line: Solubility of the compound in phosphate buffer saline at pH 7.4 after 90 mins by HPLC analysis. It is filed as physicochemical. The method, boiled down: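 DMSO stock (20 mM) diluted 2 µL into 198 µL PBS 0.01 M pH 7.4 or pepsin-free SGF 0.05 M pH 1.5, duplicate wells, shaken 90 min at 300 rpm. Filtrates analysed by HPLC with photodiode-array detection against seven-point standards (1–200 µM).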

The subject of series [6] is Mus musculus. Put plainly: Analgesic activity in Swiss albino mouse assessed as reduction of acetic acid-induced writhing at 40 mg/kg, po measured every 10 mins after 5 mins of administration relative to control. Also on record: scale not given: the % may be the effect or the level left. It is filed as functional. The method in brief:
(§3)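 Male Swiss albino mice (23–25 g), compound given orally in CMC vehicle; writhing induced by 0.6% acetic acid (10 mL/kg) ip. Stretching movements counted for 10 min, starting 5 min after administration; percent reduction versus CMC-treated animals.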

Series [7] can be described thus: Stability of the compound in phosphate buffer saline assessed as compound remaining at pH 7.4 after 30 mins by LC-MS/MS analysis. It is filed as physicochemical. The following applies: read-out: Stability. The method in brief:
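1 mM DMSO stock added to 0.01 M PBS (pH 7.4) or 0.05 M simulated gastric fluid without pepsin (pH 1.5 with HCl); incubated in hybridisation oven; aliquots at 0, 30, 60, 120 min quenched with ice-cold acetonitrile containing internal standard; parent remaining (%) measured.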

The test system of series [8] is Mus musculus. Put plainly: Antihyperalgesic activity in Swiss albino mouse assessed as reduction in carrageenan-induced inflammation at 20 mg/kg, po after 60 mins relative to control. It is filed as functional. Also on record: scale not given: the % may be the effect or the level left.
For series [9], the system named is Mus musculus. Put plainly: Analgesic activity in Swiss albino mouse assessed as reduction of acetic acid-induced writhing at 20 mg/kg, po measured every 10 mins after 5 mins of administration relative to control. The format is functional. More on the design: scale not given: the % may be the effect or the level left. The method in brief:
as §3
In general terms: Writhing tests count abdominal constrictions after an irritant is injected.

The nature of series [10]: Metabolic stability in Sprague-Dawley rat plasma assessed as compound remaining after 120 mins by LC-MS/MS analysis. The format is ADME, cell-free. Conditions: read-out: Stability; call rule not given here. The method, boiled down:
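Compound (12 µL of 1 mM DMSO solution into 588 µL medium) incubated in PBS pH 7.4, pepsin-free SGF pH 1.5, or EDTA rat plasma. Aliquots taken at 0, 30, 60, 120 min and quenched with ice-cold acetonitrile containing internal standard; parent remaining as percent.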

The target in series [11] is T2, Prostaglandin G/H synthase 1 (Mus musculus) (UniProt P22437).
T2 sequence (whole entry): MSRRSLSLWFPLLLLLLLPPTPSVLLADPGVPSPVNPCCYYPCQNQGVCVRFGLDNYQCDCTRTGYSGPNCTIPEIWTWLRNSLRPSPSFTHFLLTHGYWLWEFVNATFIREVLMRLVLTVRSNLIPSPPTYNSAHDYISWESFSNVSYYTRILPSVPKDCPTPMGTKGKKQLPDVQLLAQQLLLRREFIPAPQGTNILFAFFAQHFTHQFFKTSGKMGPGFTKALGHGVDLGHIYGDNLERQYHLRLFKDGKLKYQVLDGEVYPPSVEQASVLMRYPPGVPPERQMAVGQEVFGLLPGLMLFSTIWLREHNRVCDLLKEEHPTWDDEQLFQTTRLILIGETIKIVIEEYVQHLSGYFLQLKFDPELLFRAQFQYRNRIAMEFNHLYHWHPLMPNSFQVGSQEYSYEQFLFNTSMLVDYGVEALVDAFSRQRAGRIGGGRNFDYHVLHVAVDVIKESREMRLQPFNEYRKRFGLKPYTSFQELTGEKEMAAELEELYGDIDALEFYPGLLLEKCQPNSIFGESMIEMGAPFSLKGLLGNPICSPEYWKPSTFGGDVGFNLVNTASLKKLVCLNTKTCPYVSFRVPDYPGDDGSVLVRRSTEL
Put plainly: Inhibition of COX-1 in mouse J774 cells using arachidonic acid as substrate assessed as inhibition of prostaglandin E2 production at 10 uM preincubated for 15 mins followed by substrate addition measured after 30 mins by RIA. It is filed as cell-based. The method in brief: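 J774 murine macrophages pretreated 15 min with compound (10 µM; lower concentrations 0.01–1 µM where needed), then incubated 30 min at 37 °C with 15 µM arachidonic acid; supernatant PGE2 measured by RIA. Triplicate wells, mean of three experiments of percent inhibition versus control; IC50 by sigmoidal fit.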

Series [12] relates to Rattus norvegicus. Put plainly: Drug metabolism in Wistar rat plasma assessed as 2-(1-(4-fluorophenyl)-2-methyl-5-(4-(methylsulfonyl)phenyl)-1H-pyrrol-3-yl)-N-(2-hydroxyethyl)acetamide metabolite at 10 mg/kg, po up to 6 hrs by LC-MS/MS analysis. It is filed as ADME, organism-based. More on the design: dose 10 mg/kg, route oral. The following applies: in vivo. The method, boiled down:
as §1

Series [13] concerns Mus musculus. Put plainly: Antihyperalgesic activity in Swiss albino mouse assessed as reduction in carrageenan-induced inflammation at 40 mg/kg, po after 60 mins relative to control. The format is functional. Also on record: scale not given: the % may be the effect or the level left.
Series [14] has as its system Plasma. Put plainly: Metabolic stability in Wistar rat plasma at 10 mg/kg, iv up to 6 hrs by LC-MS/MS analysis. It is filed as ADME, organism-based. More on the design: dose 10 mg/kg, route intravenous. The following applies: in vivo.

The IC50 is the concentration that gives 50% inhibition. The clearance is a measure of how efficiently the substance is removed, as volume per time. Broadly, the solubility is the concentration that dissolves in the medium under given conditions. One may read the inhibition as the share of the control response that was lost under treatment. As for `Cc1c(CC(=O)NCCO[N+](=O)[O-])cc(-c2ccc(S(C)(=O)=O)cc2)n1-c1ccc(F)cc1`, in series [1], the IC50 worked out at 249 nM. This compound also showed a clearance in series [2] of 10 mL/min. Besides, the Activity is given as 4% in series [3]; 10% in series [4]; 75% in [6]; 30% in [8]; 77% in series [9]; 60% in [13]. Further, the solubility at 1.5 h in series [5] is > 200 µM. Besides, the remaining at 0.5 h in series [7] came out at 100%. In addition, the remaining at 2 h in series [10] is 100%. In addition, in series [11], the inhibition amounted to 9%. Moreover, the Drug metabolism entry in [12] is “Active”. The Stability result in [14] was “Stable”.
